CAL PDZ FP-1 = blocks peptide binding to the human CAL PDZ domain | purified CAL PDZ, TMR-peptide fluorescence polarization, 1 h | Q9HD26 | AID 602252 | hit rate 0.92% among 300,000 | inhibition, % at 24.9 µM;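 active = mean inhibition of at least 30% with at least half of replicates also reaching 30%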
SR-BI uptake up = enhances SR-BI lipid uptake from DiI-HDL; CHO ldlA[mSR-BI] cells, DiI-HDL uptake fluorescence, 3 h; 100 = double the neutral-control signal; activation, % at 12.5 µM; hit rate 0.096% among 320,000; AID 504775;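 active = mean replicate activation of at least 60% and every replicate at or above 60%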
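Test system: SR-BI-overexpressing, LDLR-lacking CHO cells. Measured by: DiI fluorescence, bottom read. Medium: Ham's F12 with 0.5% BSA, HEPES 25 mM, pH 7.4. Timing: 3 h uptake period with compound, 37 °C.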
SR-BI DiI inh = blocks mouse SR-BI lipid uptake from DiI-HDL. hit rate 0.96% among 320,000. ldlA[mSR-BI] CHO cells, DiI-HDL uptake fluorescence, 3 h. Q61009. inhibition, % at 12.5 µM;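 active = mean replicate inhibition of at least 70% and a set share of replicates each scoring 70 or more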
Target sequence (Q61009 whole entry, looked up): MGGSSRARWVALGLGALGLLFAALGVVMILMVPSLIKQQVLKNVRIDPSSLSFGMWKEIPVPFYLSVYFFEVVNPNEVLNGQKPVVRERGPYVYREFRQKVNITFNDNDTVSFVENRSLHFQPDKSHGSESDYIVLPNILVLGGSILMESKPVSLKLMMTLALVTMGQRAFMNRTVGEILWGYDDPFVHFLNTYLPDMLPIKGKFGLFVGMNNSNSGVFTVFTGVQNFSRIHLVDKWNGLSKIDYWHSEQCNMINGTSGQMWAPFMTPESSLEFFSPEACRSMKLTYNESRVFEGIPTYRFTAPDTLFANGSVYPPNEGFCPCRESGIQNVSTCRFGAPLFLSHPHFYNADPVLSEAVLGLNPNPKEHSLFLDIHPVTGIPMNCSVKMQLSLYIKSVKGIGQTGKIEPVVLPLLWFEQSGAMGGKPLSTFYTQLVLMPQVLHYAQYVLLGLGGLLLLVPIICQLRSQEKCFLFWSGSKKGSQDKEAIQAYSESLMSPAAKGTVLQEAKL
dFosB act-1 = enhances mouse delta FosB homodimer DNA binding; P13346; purified delta FosB, TAMRA-CDK5 oligo fluorescence polarization; percent of positive-control signal above neutral wells; activation, % at 25 µM; hit rate 0.99% among 340,000; AID 493131;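 active = mean activation above about 17%, with every replicate also reaching it, limit read from the data, passing the limit was not always enough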
CAL PDZ FP-2 = human CAL PDZ-peptide interaction inhibition; Q9HD26; purified CAL PDZ, TMR-peptide fluorescence polarization, 1 h; inhibition, % at 20 µM; hit rate 0.02% among 330,000; AID 504414;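 active = highest replicate inhibition of at least 40%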
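Test system: purified CerCALP PDZ construct; Compound dosing: one concentration, 20 µM compound; Also added: TMR-labelled reporter peptide T*-PRC34 bound in PDZ groove; Read-out: inhibition from polarization loss; Controls: unlabelled peptide and DMSO controls; Signal: FP readout, S and P plane fluorescence; Incubation: 1 h at RT.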
dFosB act-2 = activators of mouse delta FosB homodimer DNA binding; shares compounds with dFosB act-1; purified delta FosB, TAMRA-CDK5 oligo fluorescence polarization; normalised: neutral wells 0, positive control 100; activation, % at 24.9 µM; 2,400 tested, under 10 active; AID 588690;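 active = highest replicate activation at or above 34% and every replicate reaching that threshold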;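 note: higher polarization means more probe DNA bound by delta FosB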
Hits are given with their value; . = inactive; ? = inconclusive; / = no result given. Compounds with a hit are over-represented: about 2.8% of the library has one in this group of screens.

SMILES	CAL PDZ FP-1	SR-BI uptake up	SR-BI DiI inh	dFosB act-1	CAL PDZ FP-2	dFosB act-2
O=C(Nc1nc(-c2cccnc2)cs1)c1ccccc1Cl	.	.	.	24.4	.	.
O=C(CCCCn1c(=O)c2ccccc2n(CC(=O)Nc2cccc(F)c2)c1=O)NCc1ccco1	.	.	.	24	.	.
Cc1c(C(=O)OCC(=O)Nc2ccc(S(N)(=O)=O)cc2)oc2c1ccc1ccccc12	.	.	.	29	.	.
COc1ccc(NC(=O)CN(C)CC(=O)Nc2ccc(Cl)cc2F)cc1	.	.	.	.	.	/
COc1cccc(NC(=O)Nc2nnc(CC(=O)Nc3ccccc3)s2)c1	.	/	/	?	.	/
O=C(Nc1cccc(-c2nc3cccnc3s2)c1)c1ccc(Cl)nc1	.	.	.	27	.	.
COc1ccc2[nH]c3c(c2c1)CCN1C(=O)C(CC(=O)NCc2ccco2)C[C@H](C(=O)N2CCCCC2)[C@@]31CCc1ccccc1 (stereo partly drawn)	.	.	.	.	.	/
CSc1ccccc1C(=O)Nc1cccc([N+](=O)[O-])c1	.	.	.	.	.	/
COc1ccc(-c2ccc3c(N)c(C(=O)c4ccc(OC)c(OC)c4)sc3n2)cc1	.	.	.	30	/	.
CCOC(=O)C1CCN(C(=O)c2ccc(OCC(=O)Nc3cccc(C(F)(F)F)c3)c(OC)c2)CC1	.	.	?	.	.	/
Cc1cc(C)c(NC(=O)c2cccs2)c(C)c1NC(=O)c1cccs1	.	.	.	.	.	/
O=C(Nc1nc2ccccc2s1)c1cccc(S(=O)(=O)N2CCc3ccccc32)c1	.	.	.	34	.	.
CCc1nonc1NC(=O)c1oc2ccc(F)cc2c1C	/	.	.	35	.	.
Cc1ccc(OCC(=O)Nc2cc(NC(=O)COc3ccc(C)cc3)cc(C(=O)O)c2)cc1	.	.	.	.	.	/
Nc1nc(SCC(=O)Nc2ccc(C(F)(F)F)cc2)[nH]c(=O)c1NC(=O)c1ccc(F)c(F)c1	.	.	.	50	.	.
COc1cccc(C2c3[nH]c4ccccc4c3C[C@H]3C(=O)N(C4CC4)CC(=O)N23)c1 (stereo partly drawn)	.	.	.	.	.	/
N#C/C(=C/c1ccc(CNC(=O)C(=O)Nc2cc(Cl)cc(Cl)c2)o1)C(=O)NCc1cccnc1	.	.	.	53	.	.
O=C1COc2ccc(C(=O)COC(=O)c3cc(S(=O)(=O)N4CCOCC4)ccc3F)cc2N1	.	.	.	.	.	/
Cc1cc(C)cc(NC(=O)C(OC(=O)c2ccc(NC(=O)CC#N)cc2)c2ccccc2)c1 (stereo not drawn)	.	.	.	28	.	.
COc1ccc(-c2nc(Cn3c(SCc4ccc(C)cc4)nc4ccncc43)c(C)o2)cc1OC	/	.	.	38.8	.	.
COc1ccc2ccccc2c1/C=N/NC(=S)Nc1cc(S(=O)(=O)N2CCOCC2)ccc1N1CCOCC1	.	.	.	.	.	/
CCOc1ccc(-c2c(C(=O)N/N=C/c3ccc(C)s3)nnn2-c2nonc2N)cc1	.	.	.	58	.	.
O=C(NC(=S)Nc1ccccc1O)c1ccc(-c2ccc(Cl)cc2)o1	.	.	.	.	.	/
COc1ccc(NC(=O)CCC(=O)N(Cc2ccc(OC)c(OC)c2)c2nccs2)c(OC)c1	.	.	.	.	.	/
CCCc1nc2ccc(N)cc2c(=O)n1Cc1ccccc1Cl	.	.	.	.	/	/
SMILES	CAL PDZ FP-1	SR-BI uptake up	SR-BI DiI inh	dFosB act-1	CAL PDZ FP-2	dFosB act-2
O=C(Cn1cnc2sc(-c3ccccc3)cc2c1=O)NCc1ccccc1	/	.	.	32	.	.
O=C(NC1CCCCC1)C(c1ccc(F)cc1)N(Cc1cccs1)C(=O)CN1C(=O)c2ccccc2S1(=O)=O (stereo not drawn)	.	.	.	29	.	.
CSc1ccc(Cl)c(C(=O)OCC(=O)N2CCN(c3ccccc3)CC2)c1	.	.	.	.	.	/
CN(c1ccc(C(=O)NCc2ccccn2)cc1)S(=O)(=O)c1ccc(Cl)cc1	.	.	.	.	.	/
COc1ccc(-c2ccc3c(c2)C2CC3CCN2Cc2ccc(OC(F)(F)F)cc2)cc1 (stereo not drawn)	.	.	.	.	.	/
O=C(O)c1cccc(Nc2nc(-c3cc4ccccc4oc3=O)cs2)c1	.	.	.	.	.	/
CCc1noc(C)c1C(=O)N1CCN(S(=O)(=O)c2ccc(Cl)cc2)CC1	.	.	.	.	.	/
O=C(Cn1cnc2c(nnn2-c2cccc(Cl)c2)c1=O)NCc1ccccc1	/	.	.	68	.	.
Cc1cc(NC(=O)CSc2nc(N)c(NC(=O)c3ccc(F)c(F)c3)c(=O)[nH]2)no1	.	.	.	57	.	.
O=C(COc1ccc(/C=N/NC(=O)c2ccccc2O)cc1)Nc1ccc([N+](=O)[O-])cc1	.	.	.	24	.	.
S=C(c1cn(CCOc2cccc3ccccc23)c2ccccc12)N1CCCC1	.	.	.	27	.	.
C/C(=N\Nc1ccc(C(=O)c2c(C)cc3ccccn23)cc1[N+](=O)[O-])c1ccc(O)cc1	.	/	/	.	.	/
COc1ccc(C(=O)Nc2nc3ccc4nc(C)sc4c3s2)cc1	/	.	.	23	.	.
COc1cc(C(=O)NCc2ccc(S(N)(=O)=O)cc2)ccc1OCC(=O)Nc1cccc(C(F)(F)F)c1	.	.	.	16.6	.	.
CNS(=O)(=O)c1ccc(NC(=O)c2cc(-c3ccncc3)nc3ccc(Cl)cc23)cc1	.	.	.	68.6	.	.
CC(Sc1nc(-c2ccccc2)cc(C(F)(F)F)n1)C(=O)N1CCCC1 (stereo not drawn)	/	.	.	.	.	/
Cc1cnc(C(=O)N2CCN(S(=O)(=O)c3ccc(F)c(F)c3F)CC2)cn1	.	.	.	19	.	.
CCOc1ccc(C(=O)NC(C(=O)NCCc2ccc(OC(F)F)cc2)C(C)C)cc1 (stereo not drawn)	.	.	.	.	.	/
COc1ccc(-c2csc(NC(=S)NC(=O)c3ccc(S(=O)(=O)N(C)C)cc3)n2)cc1OC	.	.	.	29	.	.
Cc1ccc2nc(-c3ccc(NC(=O)CSc4ccccc4)cc3)[nH]c2c1	.	.	.	25	.	.
CC(Oc1ccccc1F)C(=O)NNC(=O)Cc1ccc(S(=O)(=O)N2CCOCC2)s1 (stereo not drawn)	.	.	.	.	.	/
O=c1[nH]cnc2cc(-c3ccc(Br)cc3)sc12	.	.	.	45	.	.
Cc1ccc(N2C(=O)N(CC(=O)Nc3ccccc3C(F)(F)F)C(=O)C2C)cc1 (stereo not drawn)	.	.	.	.	.	/
OCCC#Cc1ccc(CN2CCN(C3CCCCC3)C(CCO)C2)cc1 (stereo not drawn)	.	.	.	.	.	/
COc1cc2c(-c3ccc(O)cc3)nc3c(c(C)nn3-c3ccccc3)c2cc1OC	/	.	.	27	.	.
CC1(NC(=O)c2cc(Cl)nc3ccccc23)CCS(=O)(=O)C1 (stereo not drawn)	.	.	.	.	.	/
C/C(CCC12CC3CC(CC(C3)C1)C2)=N\NC(N)=S	.	.	.	.	.	/

Screens as filed in PubChem.
